The source of these data is ChEMBL document CHEMBL1144695, “Synthesis and evaluation of novel polyaminocarboxylate-based antitumor agents” (J Med Chem, 2008).

One assay concerns HeLa. Kind of assay: Cytotoxicity against human HeLa cells after 72 hrs by MTS assay. It counts as functional, cell-based. A digest of the protocol:
(§1)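 Cells attached 24 h before dosing: HeLa at 2000 cells/well in MEM with 10% FBS, and HT29 at 5000 cells/well in RPMI-1640 with 10% FBS. At least five serial dilutions were added for 72 h at 37 °C in 5% CO2. MTS/PMS was then added for 3 h and absorbance read at 490 nm, relative to untreated solvent controls. Runs were at least triplicate, and IC50 came from nonlinear regression.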

For the next assay, the system named is HT-29. In words: Cytotoxicity against human HT29 cells after 72 hrs by MTS assay. Particulars: HT-29, 72 h. The format is functional, cell-based. The gist of the method:
as §1
(Formazan colour is commonly taken as a measure of viable cells.)

Another assay concerns MRC5. Kind of assay: Induction of proliferation in human MRC5 cells. Details: unit: fraction of untreated control. It counts as functional. A digest of the protocol: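 Normal MRC-5 lung fibroblasts were grown in EMEM with 10% FBS, seeded at 5000 cells/well and allowed 24 h to attach. Chelators at 50 µM were given for 72 h at 37 °C in 5% CO2. Read-out was MTS/PMS for 3 h, with absorbance at 490 nm expressed as a fraction of untreated solvent controls. Runs were at least triplicate.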

In the case of `O=C(O)CNC(Cc1ccc([N+](=O)[O-])cc1)CN1CCN(CC(=O)O)CCN(CC(=O)O)CC1` (stereo unspecified), the IC50 (usually the concentration at which inhibition is half-maximal) was determined as 7.1 µM in the assay on HeLa and 5 µM with HT-29. In the assay on MRC5, the Activity is reported as 2.

As to `O=C(O)CNC(Cc1ccc(Nc2ccc([N+](=O)[O-])c3nonc23)cc1)CN1CCN(CC(=O)O)CCN(CC(=O)O)CC1` (stereo unspecified), the Activity in the assay on MRC5 came out at 2.

In the case of `O=C(O)CNCCN1CCN(CC(=O)O)CCN(CC(=O)O)CC1`, the IC50 in the assay with HeLa amounted to 5.7 µM; in the assay with HT-29, 4.7 µM. In the assay on MRC5, this compound showed an Activity of 2.

In the case of `O=C(O)CN1CCN(CC(=O)O)CCN(CC(Cc2ccc([N+](=O)[O-])cc2)N(CC(=O)O)CC(=O)O)CC1` (stereo unspecified), the IC50 with HeLa is greater than 100 µM; in the assay on HT-29 it was 45.7 µM.

Turning to `O=C(O)CN1CCN(CCN(CC(=O)O)Cc2ccc([N+](=O)[O-])cc2)CCN(CC(=O)O)CC1`, the IC50 in the assay with HeLa stood at 8.4 µM; in the assay with HT-29, 6.8 µM. For the same compound, the Activity in the assay with MRC5 was found to be 2.

`O=C(O)CN1CCN(CCN(CC(=O)O)CC(=O)O)CCN(CC(=O)O)CC1` came in with an IC50 with HT-29 of 7.3 µM. Besides, the Activity in the assay on MRC5 is on record as 2.

As for `O=C(O)CN1CCN(CCN(CC(=O)O)Cc2ccccc2)CCN(CC(=O)O)CC1`, the IC50 amounted to 4.4 µM with HeLa and 2.6 µM with HT-29. The same compound had an Activity in the assay with MRC5 of 2.

Consider `CC(=O)N(O)CCCCCNC(=O)CCC(=O)N(O)CCCCCNC(=O)CCC(=O)N(O)CCCCCN` [DEFEROXAMINE], for which the IC50 in the assay with HeLa was greater than 50 µM; in the assay with HT-29, 36.1 µM.

`O=C(O)CN(CCN(CC(=O)O)CC(=O)O)CCN(CC(=O)O)CC(=O)O` [PENTETIC ACID]: the IC50 in the assay on HeLa stood at 264 µM; in the assay with HT-29, 39.1 µM.
